Assay: Toxicity liver stage against HepG2, at 10uM
Type: cell-based
Set-up: test concentration 10 uM, cell line HepG2-A16-CD81EGFP
Conditions: human, HepG2-A16-CD81EGFP cells; read-out: INHIBITION
Method in brief: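 Uninfected HepG2-A16-CD81EGFP cells, 3 × 10^3 per well, 1536-well, plated on prespotted compound at 10 μM final, parasite-free screening media added to match infected plates; puromycin 10 μM positive, DMSO 0.5% negative; run in parallel with 48 h PbLuc assay at 37 °C, 5% CO2; viability by CellTiter-Glo luminescence, normalized to controls.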

Row | SMILES | cytotoxicity at 10 µM
1 | Cn1c(C(=O)N2CCC(CC(N)=O)CC2)c(Cl)c2ccccc21 | 18.7%
2 | COC[C@@H]1CCC[C@]12CN(S(=O)(=O)c1cn(C)cn1)CCO2 | 4.06%
3 | Cn1cccc1C(=O)N1C[C@@H](OCc2ccncc2)[C@@H]2OCCC[C@@H]21 | 2.32%
4 | CCn1nc(C)c(C(C)Nc2cc(C3CCNCC3)nc(C)n2)c1C (stereo not drawn) | 2.38%
5 | CCC(=O)N1CCN(S(=O)(=O)c2cccc(F)c2)[C@H]2CS(=O)(=O)C[C@H]21 | -52%
6 | CN1CCN(CCCNC(=O)c2nc3ccccc3c(=O)[nH]2)CC1 | -5.46%
7 | c1cnc(N2CCC3(COCc4cnc(N5CCOCC5)nc43)C2)nc1 (stereo not drawn) | -1.72%
8 | Cc1cc(CN2CCN(C(=O)C(C(C)C)n3cncn3)CC2)no1 (stereo not drawn) | -9.88%
9 | C=C(C)Cn1nc(C)c(CN2CCN(C3CCCCC3)C(=O)C2)c1C | 4.59%
10 | Cn1ccnc1-c1noc(NCc2ccc(Cl)cc2)n1 | -9.46%
11 | CCc1nc(CN2CCCN(C(=O)c3cnc(C)cn3)CC2)cs1 | -4.81%
12 | O=C(c1ccccn1)N1CCCN(Cc2nnc(C3CC3)o2)CC1 | 5.25%
13 | CN1CCN(Cc2ccc(Cl)cc2)CC1C(=O)O (stereo not drawn) | -2.31%
14 | Cn1cc(CN2CCOC(c3cccc(-c4cccc(F)c4)n3)C2)cn1 (stereo not drawn) | -11.1%
15 | Cc1nccn1-c1ccc(C(C)NCc2ncc[nH]2)cc1 (stereo not drawn) | 1.91%
16 | CC(=O)Nc1cc(-c2cccc(F)c2F)n[nH]1 | -0.305%
17 | CCOC(=O)C1CCN(CCCc2nnnn2-c2ccccc2)CC1 | 0.462%
18 | CCOc1ncccc1Cn1cc2[nH]cccc-2c1=O | 1.93%
19 | COc1cc(C(=O)NCCc2ccccc2OC)on1 | 0.409%
20 | O=C(NCCOc1ccc(F)c(F)c1)NCc1ccncc1 | -8.25%
21 | CC(C)N(Cc1ccccc1)Cc1nnsc1Cl | -9.44%

Row | SMILES | cytotoxicity at 10 µM
22 | CC(C)c1ncc2c(n1)CN(Cc1nc3c(F)cccc3[nH]1)CC2 | 1.09%
23 | COc1ccccc1N1CCN(CC(=O)NC(C)c2ccco2)CC1 (stereo not drawn) | -2.58%
24 | Cn1cccc1CN1CCc2c(nc(-c3ccccn3)[nH]c2=O)C1 | -10%
25 | CN1CCCc2cc(CNC(=O)c3ccc(-n4cnnc4)cc3)ccc21 | -4.9%
26 | CC(C)c1nc(CN2CCOC(Cn3cccn3)C2)no1 (stereo not drawn) | -9.43%
27 | O=C(NC1CCCC1)C1CCN(c2cc(-n3ccnc3)ncn2)CC1 | -9.19%
28 | COc1ccc(Br)c(NC(=O)NCc2cnn(C)c2)c1 | 6.91%
29 | CC(C)COC(C)C(=O)N1CCCC1 (stereo not drawn) | 2.77%
30 | CCNC(=O)N1C[C@@H]2OCC(=O)N(C(C)C)[C@@H]2C1 | -0.155%
31 | Cc1nc(NS(=O)(=O)c2ccc(F)c(Br)c2)no1 | 6.04%
32 | CC(=O)NCCNC(=O)CN1CCCC1Cn1nc(C)nc1C (stereo not drawn) | -1.26%
33 | CN(C)c1nc(O)cc(C2CCN(C(=O)Cc3ccccn3)C2)n1 (stereo not drawn) | -0.399%
34 | Cn1nccc1C(=O)N1CCOC(Cc2ccc(F)cc2)C1 (stereo not drawn) | 5.08%
35 | CCc1c(C)nc2ccccc2c1N1CCC(O)CC1 | 0.395%
36 | Cc1ccc(NC(C)C(=O)NCc2cccs2)cc1C (stereo not drawn) | -16.4%
37 | CC(C)N(C)C(=O)c1ccc(CNc2ccncc2Cl)cc1 | 55.8%
38 | O=C1COC2(CCN(CC3CCC3)CC2)CN1c1cncnc1 | -1.11%
39 | Cc1nnc2n1CCN(Cc1csc(-c3ncccn3)n1)C2 | -38.1%
40 | Cc1ccc(-c2nc(CN3CCc4nn(C)c(=O)cc4C3)no2)cc1 | -8.38%
41 | O=C(CCn1cnnn1)N1CCCC(CO)(CCCc2ccccc2)C1 (stereo not drawn) | 2.74%
42 | CC(C)NC(=O)N1CCC2(CC(C(=O)NCc3cccnc3)=NO2)C1 (stereo not drawn) | -0.8%

Row | SMILES | cytotoxicity at 10 µM
43 | CCCS(=O)(=O)N1CCC2(CN(c3cnn(C)c3)C(=O)CN2C)C1 (stereo not drawn) | -10.7%
44 | Cc1n[nH]c2c1C(c1ccc(O)cc1)SCC(=O)N2 (stereo not drawn) | 10.6%
45 | Cc1cc(C)n(C2CCN(S(=O)(=O)N3CCC(C)CC3)CC2)n1 | 6.36%
46 | CC(C)CN1Cc2cccc(NC(=O)Cc3ccon3)c2C1 | 4.86%
47 | CC(c1ccco1)N(C(=O)CNc1ccc(C#N)cc1)C1CC1 (stereo not drawn) | 7.79%
48 | Cc1ccc(S(=O)(=O)N2CCOc3ccccc32)cc1C(N)=O | 7.91%
49 | CC(C)CNC(=O)N1C[C@@H]2CCCN[C@@H]2C1 | 5%
50 | CC(=O)c1ccc(N2CCN(C(=O)c3cc(C(C)C)nn3C)CC2)cc1 | 11%
51 | Cc1nc2sccn2c1C(=O)N1CCc2c(nc(N(C)C)[nH]c2=O)C1 | 5.06%
52 | CN(C)c1cc(CNC(=O)c2ccc(O)nc2)ccn1 | -16%
53 | Cn1c(C(=O)Nc2nc[nH]n2)cc2ccccc21 | 1.24%
54 | NC(=O)CNC1(c2ccc(Cl)cc2)CCCC1 | 13%
55 | O=C(NCCCC(=O)N1Cc2ccccc2C1)NCc1ccsc1 | -15%
56 | NC(=O)CS(=O)(=O)Cc1ccc(OCc2ccc(F)cc2)cc1 | 4.93%
57 | CN(C)C(=O)c1ccc(C2CCCN2C(=O)CCC2=NNC(=O)CC2)s1 (stereo not drawn) | 9.19%
58 | CC(C)C1CN(C(=O)c2ccncc2)CCS1 (stereo not drawn) | 9.72%
59 | C=C(C)COc1ccccc1C(=O)N(C)C(C)c1c(C)n[nH]c1C (stereo not drawn) | 3.23%
60 | O=C(c1ccccn1)N1CCCC(c2cc(C(F)F)n3ncnc3n2)C1 (stereo not drawn) | -1.74%
61 | O=C(Nc1ccc(F)cc1)C1CNCCN1C(=O)CSc1ccncc1 (stereo not drawn) | -0.316%
62 | CC(C)C(=O)N1CCN(CC(O)c2cc(Cl)ccc2Cl)CC1 (stereo not drawn) | 3.41%
63 | CC(C)CN(CC(O)c1ccccc1)C(=O)NC(C)C (stereo not drawn) | -3.96%

Row | SMILES | cytotoxicity at 10 µM
64 | CCC(C)NC(=O)NCc1cc2n(n1)CCCN(C1CCCCC1)C2 (stereo not drawn) | 3.11%
65 | COc1ncc(NCc2ccc(Cl)c(Cl)c2)cc1C(N)=O | 32.7%
66 | CC(Cn1cccn1)n1cnc2cccc(F)c2c1=O (stereo not drawn) | -0.288%
67 | CN(C)C(=O)CNC(=O)c1nc2c(s1)CCCN2Cc1ccccc1 | 8.13%
68 | Cc1cnn(CC2CCCN2Cc2cc(=O)n3c(C)csc3n2)c1 (stereo not drawn) | -2.11%
69 | Cc1cc2c(o1)CC(C)(C)CC2NC(=O)CNC(=O)C1CC1 (stereo not drawn) | 4.57%
70 | COCC1CC2(CCN(Cc3ccoc3)CC2)CN1Cc1ccccn1 (stereo not drawn) | -98.8%
71 | O=C(NCCNc1ncccn1)C1CC(=O)N(Cc2ccco2)C1 (stereo not drawn) | -8.78%
72 | COCCc1noc(CN2CCOC(Cn3nc(C)cc3C)C2)n1 (stereo not drawn) | -6.66%
73 | O=C(Nc1ccncc1)NC1CCN(c2ccccc2Cl)C1=O (stereo not drawn) | -43.6%
74 | Cc1cc(CC(=O)NC2CCCN(c3ccccc3Cl)C2=O)n[nH]1 (stereo not drawn) | 3.55%
75 | CC(C)OC(=O)CCNC(=O)Nc1cccc2ncccc12 | 1.03%
76 | CC(C)CNC(=O)Nc1cccc(OCC#N)c1 | -0.353%
77 | O=C1CC2(CCCCN2C(=O)c2ccco2)CN1c1cccnc1 (stereo not drawn) | -1.69%
78 | CCc1cc(=O)n(CC(=O)NCC2CCCO2)c(-c2cccc(F)c2)n1 (stereo not drawn) | -1.61%
79 | Cc1nc(Nc2nnc(C)s2)cc(C2CCCN2C)n1 (stereo not drawn) | 8.67%
80 | Cc1ccc(CC(=O)N2CCC(Nc3ccc(C)nn3)CC2)cn1 | -4.75%
81 | CC(CNC(=O)N1CCN(CC(F)F)CC1)Cc1cccs1 (stereo not drawn) | -4.92%
82 | CCOc1ccc(C(F)(F)F)cc1NC(=O)NCc1noc(C)n1 | -5.1%
83 | O=C(C1CCCN(C2CCOCC2)C1)N1CCc2ncccc2C1 (stereo not drawn) | 4.21%

Reference: ChEMBL document CHEMBL4513216, “Probing the Open Global Health Chemical Diversity Library for Multistage-Active Starting Points for Next-Generation Antimalarials” (ACS Infect Dis, 2020)
